From ChEMBL document CHEMBL4354800, “Amphiphilic nebramine-based hybrids Rescue legacy antibiotics from intrinsic resistance in multidrug-resistant Gram-negative bacilli” (Eur J Med Chem, 2019)

Tests used:
Pseudomonas aeruginosa [1] = experiment: Potentiation of minocycline-induced antimicrobial activity against MDR/XDR Pseudomonas aeruginosa isolate 101885 harboring GyrA Thr83Ile mutant assessed as minocycline MIC80 incubated for 18 hrs by broth microdilution method (reference value: 32 microg/ml); type: functional; conditions: isolate 101885, 18 h
HepG2 = experiment: Cytotoxicity against human HepG2 cells at 50 uM incubated for 48 hrs by PrestoBlue dye based fluorescence assay; type: cell-based; conditions: hepg2, 48 h
Pseudomonas aeruginosa [2] = experiment: Synergistic antibacterial activity against MDR/XDR Pseudomonas aeruginosa isolate 100036 harboring GyrA T83I mutant assessed as fractional inhibitory concentration index in presence of minocycline incubated for 18 hrs by broth microdilution method; type: functional
Method in brief: (§1)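 Checkerboard synergy assay. Antibiotic and adjuvant in twofold dilutions in Mueller-Hinton broth. Inoculum 5 × 10^5 CFU/mL from a 0.5 McFarland suspension, 18 h at 37 °C, MIC read by turbidity and confirmed at 590 nm. FIC = MIC in combination / MIC alone for each agent, FICI = sum. Interpreted as ≤0.5 synergy, 0.5–4 no interaction, >4 antagonism.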

Pseudomonas aeruginosa [3] = experiment: Antimicrobial activity against MDR/XDR Pseudomonas aeruginosa isolate PA260-97103 harboring GyrA Thr83Ile mutant incubated for 18 hrs by broth microdilution method; type: functional; conditions: isolate PA260-97103, 18 h
Method in brief: (§2)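 Broth microdilution per CLSI: overnight cultures set to 0.5 McFarland in saline, diluted 1:50 in Mueller-Hinton broth to a final 5 × 10^5 CFU/mL, added to 2-fold serial dilutions, incubated 18 h at 37 °C; MIC is the lowest concentration without visible turbidity, confirmed at 590 nm.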

Pseudomonas aeruginosa [4] = experiment: Synergistic antibacterial activity against MDR/XDR Pseudomonas aeruginosa isolate PA260-97103 harboring GyrA T83I mutant assessed as fractional inhibitory concentration index in presence of rifampicin incubated for 18 hrs by broth microdilution method; type: functional; method in brief: as §1
Pseudomonas aeruginosa [5] = experiment: Synergistic antibacterial activity against MDR/XDR Pseudomonas aeruginosa isolate PA260-97103 harboring GyrA T83I mutant assessed as fractional inhibitory concentration index in presence of moxifloxacin incubated for 18 hrs by broth microdilution method; type: functional; method in brief: as §1
Pseudomonas aeruginosa [6] = experiment: Synergistic antibacterial activity against MDR/XDR Pseudomonas aeruginosa isolate 101243 devoid of GyrA T83I mutant assessed as fractional inhibitory concentration index in presence of rifampicin incubated for 18 hrs by broth microdilution method; type: functional; method in brief: as §1
Pseudomonas aeruginosa [7] = experiment: Synergistic antibacterial activity against MDR/XDR Pseudomonas aeruginosa isolate 100036 harboring T83I mutant assessed as fractional inhibitory concentration index in presence of rifampicin incubated for 18 hrs by broth microdilution method; type: functional; method in brief: as §1
HEK293 = experiment: Cytotoxicity against HEK293 cells at 50 uM incubated for 48 hrs in presence of 50 uM rifampicin by PrestoBlue dye based fluorescence assay; type: cell-based; conditions: human, hek293, 48 h
Pseudomonas aeruginosa [8] = experiment: Synergistic antibacterial activity against MDR/XDR Pseudomonas aeruginosa isolate 101243 devoid of GyrA T83I mutant assessed as fractional inhibitory concentration index in presence of moxifloxacin incubated for 18 hrs by broth microdilution method; type: functional; method in brief: as §1
Pseudomonas aeruginosa [9] = experiment: Synergistic antibacterial activity against MDR/XDR Pseudomonas aeruginosa isolate 91433 devoid of GyrA T83I mutant assessed as fractional inhibitory concentration index in presence of rifampicin incubated for 18 hrs by broth microdilution method; type: functional; method in brief: as §1
Pseudomonas aeruginosa [10] = experiment: Synergistic antibacterial activity against MDR/XDR Pseudomonas aeruginosa isolate 101243 devoid of GyrA T83I mutant assessed as fractional inhibitory concentration index in presence of ciprofloxacin incubated for 18 hrs by broth microdilution method; type: functional; method in brief: as §1
Pseudomonas aeruginosa [11] = experiment: Synergistic antibacterial activity against MDR/XDR Pseudomonas aeruginosa isolate PA260-97103 harboring GyrA T83I mutant assessed as fractional inhibitory concentration index in presence of ciprofloxacin incubated for 18 hrs by broth microdilution method; type: functional; method in brief: as §1
Pseudomonas aeruginosa [12] = experiment: Antimicrobial activity against MDR/XDR Pseudomonas aeruginosa isolate 100036 harboring GyrA Thr83Ile mutant incubated for 18 hrs by broth microdilution method; type: functional; conditions: isolate 100036, 18 h; method in brief: as §2
Pseudomonas aeruginosa [13] = experiment: Synergistic antibacterial activity against MDR/XDR Pseudomonas aeruginosa isolate PA262-101856 harboring GyrA T83I mutant assessed as fractional inhibitory concentration index in presence of ciprofloxacin incubated for 18 hrs by broth microdilution method; type: functional; method in brief: as §1
Pseudomonas aeruginosa [14] = experiment: Synergistic antibacterial activity against MDR/XDR Pseudomonas aeruginosa isolate PA262-101856 harboring GyrA T83I mutant assessed as fractional inhibitory concentration index in presence of moxifloxacin incubated for 18 hrs by broth microdilution method; type: functional; method in brief: as §1
Pseudomonas aeruginosa [15] = experiment: Synergistic antibacterial activity against MDR/XDR Pseudomonas aeruginosa isolate 91433 devoid of GyrA T83I mutant assessed as fractional inhibitory concentration index in presence of minocycline incubated for 18 hrs by broth microdilution method; type: functional; method in brief: as §1
Pseudomonas aeruginosa [16] = experiment: Synergistic antibacterial activity against MDR/XDR Pseudomonas aeruginosa isolate 100036 harboring GyrA T83I mutant assessed as fractional inhibitory concentration index in presence of moxifloxacin incubated for 18 hrs by broth microdilution method; type: functional; method in brief: as §1
Pseudomonas aeruginosa [17] = experiment: Synergistic antibacterial activity against MDR/XDR Pseudomonas aeruginosa isolate 101885 harboring GyrA T83I mutant assessed as fractional inhibitory concentration index in presence of moxifloxacin incubated for 18 hrs by broth microdilution method; type: functional; method in brief: as §1
Pseudomonas aeruginosa [18] = experiment: Antimicrobial activity against MDR/XDR Pseudomonas aeruginosa isolate PA262-101856 harboring GyrA Thr83Ile mutant incubated for 18 hrs by broth microdilution method; type: functional; conditions: isolate PA262-101856, 18 h; method in brief: as §2
Pseudomonas aeruginosa [19] = experiment: Synergistic antibacterial activity against MDR/XDR Pseudomonas aeruginosa isolate 101243 devoid of GyrA T83I mutant assessed as fractional inhibitory concentration index in presence of minocycline incubated for 18 hrs by broth microdilution method; type: functional; method in brief: as §1
Pseudomonas aeruginosa [20] = experiment: Synergistic antibacterial activity against MDR/XDR Pseudomonas aeruginosa isolate 101885 harboring T83I mutant assessed as fractional inhibitory concentration index in presence of rifampicin incubated for 18 hrs by broth microdilution method; type: functional; method in brief: as §1
Pseudomonas aeruginosa [21] = experiment: Antimicrobial activity against MDR/XDR Pseudomonas aeruginosa isolate 91433 devoid of GyrA Thr83Ile mutant incubated for 18 hrs by broth microdilution method; type: functional; conditions: isolate 91433, 18 h; method in brief: as §2
Enterobacter cloacae = experiment: Synergistic antibacterial activity against Enterobacter cloacae 117029 assessed as fractional inhibitory concentration index in presence of rifampicin incubated for 18 hrs by broth dilution method; type: functional
Method in brief: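 Checkerboard titration of the adjuvant against the antibiotic, run under the CLSI microdilution conditions (MHB, 5 × 10^5 CFU/mL, 18 h, 37 °C). Each agent's FIC is its MIC in combination divided by its MIC alone; FICI is the sum of the two FICs. FICI ≤0.5 was read as synergy, >0.5–4.0 as no interaction, and >4.0 as antagonism.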

Pseudomonas aeruginosa [22] = experiment: Synergistic antibacterial activity against MDR/XDR Pseudomonas aeruginosa isolate 91433 devoid of GyrA T83I mutant assessed as fractional inhibitory concentration index in presence of moxifloxacin incubated for 18 hrs by broth microdilution method; type: functional; method in brief: as §1
Pseudomonas aeruginosa [23] = experiment: Synergistic antibacterial activity against MDR/XDR Pseudomonas aeruginosa isolate 91433 devoid of GyrA T83I mutant assessed as fractional inhibitory concentration index in presence of ciprofloxacin incubated for 18 hrs by broth microdilution method; type: functional; method in brief: as §1

Compound	Activity (HepG2)	fractional inhibitory concentration index (FICI) (Pseudomonas aeruginosa [2])	MIC (Pseudomonas aeruginosa [3]) [µg/mL]	fractional inhibitory concentration index (FICI) (Pseudomonas aeruginosa [4])	fractional inhibitory concentration index (FICI) (Pseudomonas aeruginosa [5])	fractional inhibitory concentration index (FICI) (Pseudomonas aeruginosa [6])	fractional inhibitory concentration index (FICI) (Pseudomonas aeruginosa [7])	Activity (HEK293)	fractional inhibitory concentration index (FICI) (Pseudomonas aeruginosa [8])	fractional inhibitory concentration index (FICI) (Pseudomonas aeruginosa [9])	fractional inhibitory concentration index (FICI) (Pseudomonas aeruginosa [10])	fractional inhibitory concentration index (FICI) (Pseudomonas aeruginosa [11])	MIC (Pseudomonas aeruginosa [12]) [µg/mL]	fractional inhibitory concentration index (FICI) (Pseudomonas aeruginosa [13])	fractional inhibitory concentration index (FICI) (Pseudomonas aeruginosa [14])	fractional inhibitory concentration index (FICI) (Pseudomonas aeruginosa [15])	fractional inhibitory concentration index (FICI) (Pseudomonas aeruginosa [16])	fractional inhibitory concentration index (FICI) (Pseudomonas aeruginosa [17])	MIC (Pseudomonas aeruginosa [18]) [µg/mL]	fractional inhibitory concentration index (FICI) (Pseudomonas aeruginosa [19])	other results
COc1c(N2C[C@@H]3CCCN(CCCCCCCCCCCCO[C@@H]4[C@@H](O)[C@H](N)C[C@H](N)[C@H]4O[C@H]4O[C@H](CN)[C@@H](O)C[C@H]4N)[C@@H]3C2)c(F)cc2c(=O)c(C(=O)O)cn(C3CC3)c12.Cl.Cl.Cl.Cl.Cl	Non-Toxic	0.06	32	0.06	0.13	0.13	0.01	Non-Toxic	0.16	0.16	0.25	0.25	128	0.25 - 0.28	0.13 - 0.16	0.19	0.08	0.25	> 256	0.13	MIC80 (Pseudomonas aeruginosa [1]): 1 µg/mL; fractional inhibitory concentration index (FICI) (Pseudomonas aeruginosa [20]): 0.05; MIC (Pseudomonas aeruginosa [21]): 32 µg/mL; fractional inhibitory concentration index (FICI) (Enterobacter cloacae): 0.06; fractional inhibitory concentration index (FICI) (Pseudomonas aeruginosa [22]): 0.31; fractional inhibitory concentration index (FICI) (Pseudomonas aeruginosa [23]): 0.25
Cl.Cl.Cl.Cl.Cl.Cl.NC[C@H]1O[C@H](O[C@H]2[C@H](OCCCCCCCCCCN3CCN(Cc4cccc5ccccc45)CC3)[C@@H](O)[C@H](N)C[C@@H]2N)[C@H](N)C[C@@H]1O		0.031 - 0.033	32	0.05	0.08	0.05	0.004 - 0.012		0.13	0.5	0.16	0.38	> 512	0.13	0.09	0.19	0.063 - 0.07	0.07	512	0.09	fractional inhibitory concentration index (FICI) (Pseudomonas aeruginosa [20]): 0.02; MIC (Pseudomonas aeruginosa [21]): 32 µg/mL; fractional inhibitory concentration index (FICI) (Pseudomonas aeruginosa [22]): 0.25; fractional inhibitory concentration index (FICI) (Pseudomonas aeruginosa [23]): 0.38
Cl.Cl.Cl.Cl.Cl.NC[C@H]1O[C@H](O[C@H]2[C@H](OCCCCCCCCCCCCN3CCN(c4cc5c(cc4F)c(=O)c(C(=O)O)cn5C4CC4)CC3)[C@@H](O)[C@H](N)C[C@@H]2N)[C@H](N)C[C@@H]1O	Non-Toxic							Non-Toxic													fractional inhibitory concentration index (FICI) (Enterobacter cloacae): 0.023
